Reference: ChEMBL document CHEMBL1129264, “Mercaptoacyl dipeptides as orally active dual inhibitors of angiotensin-converting enzyme and neutral endopeptidase” (1996)
One block for each compound: values may come before it.

Legend:
Type in all cases: organism-based
[1] = target: T1, Angiotensin-converting enzyme (Rattus norvegicus) (UniProt P47820); experiment: Compound was tested for plasma inhibition of Angiotensin I converting enzyme activity in the conscious rat. Expressed as Inhibition of AI pressor response at 4 hr at a dose of 12.1 mg/kg po; parameters: dose 12.1 mg/kg
T1 sequence (whole entry): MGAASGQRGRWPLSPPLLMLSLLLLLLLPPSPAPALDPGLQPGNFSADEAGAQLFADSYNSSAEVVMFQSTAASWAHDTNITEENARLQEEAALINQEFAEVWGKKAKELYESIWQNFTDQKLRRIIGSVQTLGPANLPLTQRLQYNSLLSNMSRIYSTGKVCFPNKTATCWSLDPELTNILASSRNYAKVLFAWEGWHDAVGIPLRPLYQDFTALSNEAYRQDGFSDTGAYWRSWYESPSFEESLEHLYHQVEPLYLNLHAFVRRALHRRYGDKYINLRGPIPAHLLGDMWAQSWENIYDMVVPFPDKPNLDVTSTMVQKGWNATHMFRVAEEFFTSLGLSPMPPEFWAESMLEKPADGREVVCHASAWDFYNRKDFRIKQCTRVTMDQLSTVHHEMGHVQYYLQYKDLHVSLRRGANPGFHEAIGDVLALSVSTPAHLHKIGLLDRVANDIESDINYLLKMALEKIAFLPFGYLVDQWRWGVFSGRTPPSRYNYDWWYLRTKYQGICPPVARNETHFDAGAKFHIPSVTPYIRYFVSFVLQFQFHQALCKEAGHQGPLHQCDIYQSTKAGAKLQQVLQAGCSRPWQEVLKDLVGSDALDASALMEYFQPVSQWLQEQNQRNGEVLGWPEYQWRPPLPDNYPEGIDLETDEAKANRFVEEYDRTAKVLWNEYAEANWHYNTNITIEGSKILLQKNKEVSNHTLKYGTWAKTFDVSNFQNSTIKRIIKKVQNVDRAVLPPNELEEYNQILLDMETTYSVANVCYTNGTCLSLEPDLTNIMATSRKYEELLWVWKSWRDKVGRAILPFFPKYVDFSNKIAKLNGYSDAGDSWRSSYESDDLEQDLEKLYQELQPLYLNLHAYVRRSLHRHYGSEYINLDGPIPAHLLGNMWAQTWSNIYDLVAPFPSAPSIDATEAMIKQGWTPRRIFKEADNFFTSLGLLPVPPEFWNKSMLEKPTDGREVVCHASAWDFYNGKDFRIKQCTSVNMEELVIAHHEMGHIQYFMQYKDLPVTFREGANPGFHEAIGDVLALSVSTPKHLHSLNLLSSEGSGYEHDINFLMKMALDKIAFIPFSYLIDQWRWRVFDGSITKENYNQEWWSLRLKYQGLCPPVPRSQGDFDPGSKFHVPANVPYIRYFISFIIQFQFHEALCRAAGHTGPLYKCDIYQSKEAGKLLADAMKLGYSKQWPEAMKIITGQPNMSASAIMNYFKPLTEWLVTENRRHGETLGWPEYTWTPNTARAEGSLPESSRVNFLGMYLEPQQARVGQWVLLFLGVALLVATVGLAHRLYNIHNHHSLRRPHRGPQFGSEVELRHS
How it was run: (§1)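 Male conscious normotensive Sprague-Dawley rats (275-390 g), given femoral arterial and venous catheters under methohexital sodium (75 mg/kg ip) anesthesia. Next day, pressor responses to three angiotensin-I challenges (300 ng/kg iv) recorded by direct arterial pressure. Compound then dosed orally, and AI challenge repeated at set times. Each post-dose response compared with the mean of the three baseline responses, giving % inhibition.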

[2] = target: T1, Angiotensin-converting enzyme (Rattus norvegicus); experiment: Compound was tested for plasma inhibition of Angiotensin I converting enzyme activity in the conscious rat. Expressed as Inhibition of AI pressor response at 1 hr at a dose of 12.1 mg/kg po; parameters: dose 12.1 mg/kg; how it was run: as §1
[3] = target: T1, Angiotensin-converting enzyme (Rattus norvegicus); experiment: Compound was tested for plasma inhibition of Angiotensin I converting enzyme activity in the conscious rat. Expressed as Inhibition of AI pressor response at 2 hr at a dose of 12.1 mg/kg po; parameters: dose 12.1 mg/kg; how it was run: as §1
[4] = target: T1, Angiotensin-converting enzyme (Rattus norvegicus); experiment: Compound was tested for plasma inhibition of Angiotensin I converting enzyme activity in the conscious rat. Expressed as Inhibition of AI pressor response at 6 hr at a dose of 12.1 mg/kg po; parameters: dose 12.1 mg/kg
How it was run: (§2)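 Male conscious normotensive Sprague-Dawley rats (275-390 g), prepared under methohexital sodium (75 mg/kg ip) with femoral arterial and venous catheters. The next day, pressor responses to three angiotensin-I challenges (300 ng/kg iv) were recorded. Compound was then given orally and angiotensin-I challenges were repeated at set times. Percent inhibition is relative to the mean of the three baseline responses.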

[5] = target: T1, Angiotensin-converting enzyme (Rattus norvegicus); experiment: Compound was tested for plasma inhibition of Angiotensin I converting enzyme activity in the conscious rat. Expressed as Inhibition of AI pressor response at 6 hr at a dose of 14.4 mg/kg po; parameters: dose 14.4 mg/kg; how it was run: as §2
[6] = target: T1, Angiotensin-converting enzyme (Rattus norvegicus); experiment: Compound was tested for plasma inhibition of Angiotensin I converting enzyme activity in the conscious rat. Expressed as Inhibition of AI pressor response at 4 hr at a dose of 14.4 mg/kg po; parameters: dose 14.4 mg/kg; how it was run: as §2
[7] = target: T1, Angiotensin-converting enzyme (Rattus norvegicus); experiment: Compound was tested for plasma inhibition of Angiotensin I converting enzyme activity in the conscious rat. Expressed as Inhibition of AI pressor response at 1 hr at a dose of 14.4 mg/kg po; parameters: dose 14.4 mg/kg; how it was run: as §1
[8] = target: T1, Angiotensin-converting enzyme (Rattus norvegicus); experiment: Compound was tested for plasma inhibition of Angiotensin I converting enzyme activity in the conscious rat. Expressed as Inhibition of AI pressor response at 2 hr at a dose of 14.4 mg/kg po; parameters: dose 14.4 mg/kg; how it was run: as §1
[9] = target: T1, Angiotensin-converting enzyme (Rattus norvegicus); experiment: Compound was tested for plasma inhibition of Angiotensin I converting enzyme activity in the conscious rat. Expressed as Inhibition of AI pressor response at 2 hr at a dose of 13.7 mg/kg po; parameters: dose 13.7 mg/kg; how it was run: as §1
[10] = target: T1, Angiotensin-converting enzyme (Rattus norvegicus); experiment: Compound was tested for plasma inhibition of Angiotensin I converting enzyme activity in the conscious rat. Expressed as Inhibition of AI pressor response at 4 hr at a dose of 13.7 mg/kg po; parameters: dose 13.7 mg/kg; how it was run: as §2
[11] = target: T1, Angiotensin-converting enzyme (Rattus norvegicus); experiment: Compound was tested for plasma inhibition of Angiotensin I converting enzyme activity in the conscious rat. Expressed as Inhibition of AI pressor response at 1 hr at a dose of 13.7 mg/kg po; parameters: dose 13.7 mg/kg; how it was run: as §1
[12] = target: T1, Angiotensin-converting enzyme (Rattus norvegicus); experiment: Compound was tested for plasma inhibition of Angiotensin I converting enzyme activity in the conscious rat. Expressed as Inhibition of AI pressor response at 6 hr at a dose of 13.7 mg/kg po; parameters: dose 13.7 mg/kg; how it was run: as §2
[13] = target: T1, Angiotensin-converting enzyme (Rattus norvegicus); experiment: Compound was tested for plasma inhibition of Angiotensin I converting enzyme activity in the conscious rat. Expressed as Inhibition of AI pressor response at 4 hr at a dose of 13.5 mg/kg po; parameters: dose 13.5 mg/kg; how it was run: as §2
[14] = target: T1, Angiotensin-converting enzyme (Rattus norvegicus); experiment: Compound was tested for plasma inhibition of Angiotensin I converting enzyme activity in the conscious rat. Expressed as Inhibition of AI pressor response at 6 hr at a dose of 13.5 mg/kg po; parameters: dose 13.5 mg/kg; how it was run: as §2
[15] = target: T1, Angiotensin-converting enzyme (Rattus norvegicus); experiment: Compound was tested for plasma inhibition of Angiotensin I converting enzyme activity in the conscious rat. Expressed as Inhibition of AI pressor response at 1 hr at a dose of 13.5 mg/kg po; parameters: dose 13.5 mg/kg; how it was run: as §1
[16] = target: T1, Angiotensin-converting enzyme (Rattus norvegicus); experiment: Compound was tested for plasma inhibition of Angiotensin I converting enzyme activity in the conscious rat. Expressed as Inhibition of AI pressor response at 2 hr at a dose of 13.5 mg/kg po; parameters: dose 13.5 mg/kg; how it was run: as §1
[17] = target: T1, Angiotensin-converting enzyme (Rattus norvegicus); experiment: Compound was tested for plasma inhibition of Angiotensin I converting enzyme activity in the conscious rat. Expressed as Inhibition of AI pressor response at 1 hr at a dose of 14.5 mg/kg po; parameters: dose 14.5 mg/kg; how it was run: as §1
[18] = target: T1, Angiotensin-converting enzyme (Rattus norvegicus); experiment: Compound was tested for plasma inhibition of Angiotensin I converting enzyme activity in the conscious rat. Expressed as Inhibition of AI pressor response at 4 hr at a dose of 14.5 mg/kg po; parameters: dose 14.5 mg/kg; how it was run: as §2
[19] = target: T1, Angiotensin-converting enzyme (Rattus norvegicus); experiment: Compound was tested for plasma inhibition of Angiotensin I converting enzyme activity in the conscious rat. Expressed as Inhibition of AI pressor response at 6 hr at a dose of 14.5 mg/kg po; parameters: dose 14.5 mg/kg; how it was run: as §2
[20] = target: T1, Angiotensin-converting enzyme (Rattus norvegicus); experiment: Compound was tested for plasma inhibition of Angiotensin I converting enzyme activity in the conscious rat. Expressed as Inhibition of AI pressor response at 2 hr at a dose of 14.5 mg/kg po; parameters: dose 14.5 mg/kg; how it was run: as §1

Structure (SMILES): CCOC(=O)Oc1ccc(C[C@H](NC(=O)C2(NC(=O)[C@H](SC(C)=O)C(C)C)CCCC2)C(=O)OCC)cc1
- inhibition [13]: 25%
- inhibition [14]: 21%
- inhibition [15]: 24%
- inhibition [16]: 28%

Structure (SMILES): CCOC(=O)[C@H](Cc1ccc(OC(=O)c2cccs2)cc1)NC(=O)C1(NC(=O)[C@H](SC(C)=O)C(C)C)CCCC1
- inhibition [5]: 26%
- inhibition [6]: 36%
- inhibition [7]: 29%
- inhibition [8]: 37%

Structure (SMILES): CCOC(=O)CC(=O)Oc1ccc(C[C@H](NC(=O)C2(NC(=O)[C@H](SC(C)=O)C(C)C)CCCC2)C(=O)OCC)cc1
- inhibition [17]: 88%
- inhibition [18]: 82%
- inhibition [19]: 73%
- inhibition [20]: 78%

Further lines, results first:

- inhibition [1]: 37%
- inhibition [2]: 74%
- inhibition [3]: 69%
- inhibition [4]: 19%
Structure (SMILES): CCCOC(=O)[C@H](Cc1ccc(O)cc1)NC(=O)C1(NC(=O)[C@H](SC(C)=O)C(C)C)CCCC1

- inhibition [5]: 26%
- inhibition [6]: 50%
- inhibition [7]: 65%
- inhibition [8]: 55%
Structure (SMILES): CCCCOC(=O)[C@H](Cc1ccc(O)cc1)NC(=O)C1(NC(=O)[C@H](SC(=O)CN2CCCCC2)C(C)C)CCCC1

- inhibition [9]: 49%
- inhibition [10]: 38%
- inhibition [11]: 57%
- inhibition [12]: 27%
Structure (SMILES): CCCCOC(=O)[C@H](Cc1ccc(O)cc1)NC(=O)C1(NC(=O)[C@H](SC(=O)C2CCCC2)C(C)C)CCCC1
